Reference: ChEMBL document CHEMBL4396871, “Leveraging a Low-Affinity Diazaspiro Orthosteric Fragment to Reduce Dopamine D3 Receptor (D3R) Ligand Promiscuity across Highly Conserved Aminergic G-Protein-Coupled Receptors (GPCRs)” (J Med Chem, 2019)
pEC50, pIC50, pKi: −log10 of the molar value.

Columns and labels:
[1] = biological target: Mu-type opioid receptor (Homo sapiens) (UniProt P35372); test: Displacement of [3H]-DAMGO from human MOR stably expressed in HEK cell membranes at 10 uM after 90 mins by microbeta scintillation counting method relative to control
Summary of the method: (§1)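 Primary screen at 10 μM compound, expressed as % receptor inhibition, from at least three experiments.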

D(3) dopamine receptor [2] = biological target: T1, D(3) dopamine receptor (Homo sapiens, UniProt P35462); test: Displacement of [3H]N-methylspiperone from D3 receptor (unknown origin) measured after 90 mins by microbeta scintillation counting method relative to control
T1 sequence (P35462 whole entry): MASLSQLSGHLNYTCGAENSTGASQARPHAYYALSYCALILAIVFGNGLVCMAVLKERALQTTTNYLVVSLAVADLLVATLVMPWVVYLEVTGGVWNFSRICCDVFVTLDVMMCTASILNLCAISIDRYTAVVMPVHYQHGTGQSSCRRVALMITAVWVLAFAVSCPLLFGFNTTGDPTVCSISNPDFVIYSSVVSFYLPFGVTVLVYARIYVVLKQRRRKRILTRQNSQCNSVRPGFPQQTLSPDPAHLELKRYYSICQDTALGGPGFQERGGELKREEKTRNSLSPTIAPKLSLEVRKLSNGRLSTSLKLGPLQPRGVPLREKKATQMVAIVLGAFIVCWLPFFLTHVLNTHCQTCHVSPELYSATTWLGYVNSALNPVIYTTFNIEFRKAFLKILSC

[3] = biological target: 5-hydroxytryptamine receptor 2B (Homo sapiens, UniProt P41595); test: Displacement of [3H]-LSD from recombinant human 5HT2B receptor stably expressed in HEK cell membranes measured after 90 mins by microbeta scintillation counting method
Sequence of 5-hydroxytryptamine receptor 2B (P41595 whole entry): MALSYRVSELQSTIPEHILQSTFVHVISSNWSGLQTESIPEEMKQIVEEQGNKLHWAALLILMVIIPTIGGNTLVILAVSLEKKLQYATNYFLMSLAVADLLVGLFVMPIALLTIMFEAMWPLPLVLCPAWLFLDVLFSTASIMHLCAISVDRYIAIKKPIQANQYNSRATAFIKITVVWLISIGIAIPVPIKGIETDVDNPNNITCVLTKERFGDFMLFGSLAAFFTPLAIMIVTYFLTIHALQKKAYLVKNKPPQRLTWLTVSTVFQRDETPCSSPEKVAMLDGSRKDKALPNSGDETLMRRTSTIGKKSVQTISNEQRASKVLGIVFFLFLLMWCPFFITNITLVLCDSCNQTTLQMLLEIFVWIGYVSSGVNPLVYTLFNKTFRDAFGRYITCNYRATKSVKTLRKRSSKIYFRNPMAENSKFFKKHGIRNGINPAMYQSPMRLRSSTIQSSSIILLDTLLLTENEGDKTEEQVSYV

[4] = biological target: Beta-2 adrenergic receptor (Homo sapiens) (UniProt P07550); test: Displacement of [3H]-CGP12177 from recombinant human beta2 adrenergic stably expressed in HEK Flp-In cells at 10 uM measured after 90 mins by microbeta scintillation counting method relative to control; assay type: cell-based; summary of the method: as §1
Sequence of Beta-2 adrenergic receptor (Homo sapiens) (P07550 whole entry, looked up): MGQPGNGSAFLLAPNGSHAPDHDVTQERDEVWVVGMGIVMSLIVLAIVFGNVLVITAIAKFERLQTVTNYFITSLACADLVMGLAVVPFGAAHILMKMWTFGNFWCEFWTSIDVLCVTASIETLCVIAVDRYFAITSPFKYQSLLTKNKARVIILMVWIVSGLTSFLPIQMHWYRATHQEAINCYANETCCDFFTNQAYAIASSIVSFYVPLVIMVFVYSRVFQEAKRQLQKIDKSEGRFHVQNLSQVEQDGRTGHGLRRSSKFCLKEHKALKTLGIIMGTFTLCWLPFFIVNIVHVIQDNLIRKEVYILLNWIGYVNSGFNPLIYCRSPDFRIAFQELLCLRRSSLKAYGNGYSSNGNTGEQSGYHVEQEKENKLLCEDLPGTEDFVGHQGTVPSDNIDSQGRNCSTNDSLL

[5] = biological target: Kappa-type opioid receptor (Homo sapiens) (UniProt P41145); test: Displacement of [3H]-U69593 from KOR (unknown origin) at 10 uM after 90 mins by microbeta scintillation counting method relative to control; summary of the method: as §1
Sequence of Kappa-type opioid receptor (Homo sapiens) (P41145 whole entry): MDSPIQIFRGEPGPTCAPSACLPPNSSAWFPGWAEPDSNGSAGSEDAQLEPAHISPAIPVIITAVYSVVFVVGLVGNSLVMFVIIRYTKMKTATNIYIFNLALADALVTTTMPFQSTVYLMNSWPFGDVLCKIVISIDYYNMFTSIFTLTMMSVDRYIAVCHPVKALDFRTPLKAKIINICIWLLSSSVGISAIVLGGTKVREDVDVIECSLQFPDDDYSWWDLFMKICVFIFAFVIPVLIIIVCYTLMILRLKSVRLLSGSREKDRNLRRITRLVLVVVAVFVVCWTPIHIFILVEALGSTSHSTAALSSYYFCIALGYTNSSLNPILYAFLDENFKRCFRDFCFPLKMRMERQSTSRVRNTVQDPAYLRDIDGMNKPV

[6] = biological target: Beta-3 adrenergic receptor (Homo sapiens) (UniProt P13945); test: Displacement of [3H]-CGP12177 from recombinant human beta3 adrenergic stably expressed in HEK Flp-In cells at 10 uM measured after 90 mins by microbeta scintillation counting method relative to control; assay type: cell-based; summary of the method: as §1
Sequence of Beta-3 adrenergic receptor (Homo sapiens) (P13945 whole entry, looked up): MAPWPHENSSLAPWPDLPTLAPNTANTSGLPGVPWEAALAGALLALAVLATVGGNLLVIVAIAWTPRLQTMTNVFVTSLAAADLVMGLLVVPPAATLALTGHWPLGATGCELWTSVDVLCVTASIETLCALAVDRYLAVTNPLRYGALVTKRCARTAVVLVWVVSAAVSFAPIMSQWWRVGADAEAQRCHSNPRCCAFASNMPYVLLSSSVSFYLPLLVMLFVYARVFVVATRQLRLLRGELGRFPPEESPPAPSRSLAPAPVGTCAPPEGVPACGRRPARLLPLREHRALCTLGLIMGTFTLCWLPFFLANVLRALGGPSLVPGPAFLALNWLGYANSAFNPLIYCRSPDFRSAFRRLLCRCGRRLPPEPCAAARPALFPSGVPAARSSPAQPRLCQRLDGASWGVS

[7] = biological target: Nicotinic acetylcholine receptor alpha2/beta4 (Homo sapiens) (UniProt P02708+P30926); test: Displacement of [3H]-epibatidine from recombinant human alpha2beta4 nACHR stably expressed in HEK cells at 10 uM measured after 90 mins by microbeta scintillation counting method relative to control; assay type: cell-based; summary of the method: as §1
[8] = biological target: Muscarinic acetylcholine receptor M5 (Homo sapiens) (UniProt P08912); test: Displacement of [3H]-QNB/[3H]-NMS from human muscarinic M5 receptor expressed in stable CHO cells at 10 uM after 90 mins by microbeta scintillation counting method relative to control; assay type: cell-based; summary of the method: as §1
[9] = biological target: Delta-type opioid receptor (Homo sapiens) (UniProt P41143); test: Displacement of [3H]-DADLE from human DOR stably expressed in HEK cell membranes at 10 uM after 90 mins by microbeta scintillation counting method relative to control; summary of the method: as §1
[10] = biological target: Muscarinic acetylcholine receptor M1 (Homo sapiens) (UniProt P11229); test: Displacement of [3H]-QNB/[3H]-NMS from human muscarinic M1 receptor expressed in stable CHO cells at 10 uM after 90 mins by microbeta scintillation counting method relative to control; assay type: cell-based; summary of the method: as §1
Sequence of Muscarinic acetylcholine receptor M1 (Homo sapiens) (P11229 whole entry): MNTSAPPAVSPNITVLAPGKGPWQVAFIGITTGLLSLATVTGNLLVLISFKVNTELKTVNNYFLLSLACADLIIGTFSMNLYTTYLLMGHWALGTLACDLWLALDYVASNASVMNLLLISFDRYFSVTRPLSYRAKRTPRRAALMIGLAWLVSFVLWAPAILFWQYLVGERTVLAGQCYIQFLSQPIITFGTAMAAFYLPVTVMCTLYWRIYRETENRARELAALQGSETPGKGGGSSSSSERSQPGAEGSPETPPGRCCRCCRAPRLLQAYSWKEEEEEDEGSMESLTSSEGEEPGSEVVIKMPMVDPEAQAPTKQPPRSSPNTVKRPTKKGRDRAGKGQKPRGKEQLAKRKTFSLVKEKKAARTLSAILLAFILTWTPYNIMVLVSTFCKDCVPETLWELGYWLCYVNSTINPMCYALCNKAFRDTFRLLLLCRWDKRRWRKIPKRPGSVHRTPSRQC

[11] = biological target: 5-hydroxytryptamine receptor 6 (Homo sapiens) (UniProt P50406); test: Displacement of [3H]-LSD from recombinant human 5HT6 receptor stably expressed in HEK cell membranes at 10 uM measured after 90 mins by microbeta scintillation counting method relative to control; summary of the method: as §1
Sequence of 5-hydroxytryptamine receptor 6 (Homo sapiens) (P50406 whole entry): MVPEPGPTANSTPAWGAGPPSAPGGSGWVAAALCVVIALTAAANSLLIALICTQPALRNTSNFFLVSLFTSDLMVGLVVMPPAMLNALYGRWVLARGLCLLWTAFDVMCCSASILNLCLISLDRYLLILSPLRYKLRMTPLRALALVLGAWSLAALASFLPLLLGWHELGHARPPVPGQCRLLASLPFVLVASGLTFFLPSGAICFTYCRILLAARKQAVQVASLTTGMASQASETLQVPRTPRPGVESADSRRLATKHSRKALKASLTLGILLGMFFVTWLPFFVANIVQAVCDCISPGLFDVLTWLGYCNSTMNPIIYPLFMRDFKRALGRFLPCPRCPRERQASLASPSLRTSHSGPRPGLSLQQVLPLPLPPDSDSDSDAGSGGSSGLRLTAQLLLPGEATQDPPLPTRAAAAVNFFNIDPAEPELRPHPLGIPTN

[12] = biological target: 5-hydroxytryptamine receptor 3A (Homo sapiens) (UniProt P46098); test: Displacement of [3H]-GR65630 from recombinant human 5HT3 receptor transiently expressed in HEKT cell membranes at 10 uM measured after 90 mins by microbeta scintillation counting method relative to control; summary of the method: as §1
Histamine H2 receptor = Histamine H2 receptor (Homo sapiens, UniProt P25021); test: Displacement of [125I]-Iodo-aminopotentidine from human histamine H2 receptor expressed in stable HEK cells after 90 mins by microbeta scintillation counting method; assay type: cell-based
Sequence of Histamine H2 receptor (P25021 whole entry): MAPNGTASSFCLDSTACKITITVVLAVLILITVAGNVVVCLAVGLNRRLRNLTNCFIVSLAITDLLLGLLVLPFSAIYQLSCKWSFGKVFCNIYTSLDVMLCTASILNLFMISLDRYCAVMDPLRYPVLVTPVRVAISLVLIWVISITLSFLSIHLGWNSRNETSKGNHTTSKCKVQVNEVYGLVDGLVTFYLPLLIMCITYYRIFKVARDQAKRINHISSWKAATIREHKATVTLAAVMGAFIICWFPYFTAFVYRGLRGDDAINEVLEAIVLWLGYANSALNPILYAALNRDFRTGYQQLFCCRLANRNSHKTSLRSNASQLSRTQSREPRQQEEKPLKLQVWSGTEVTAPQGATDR

[13] = biological target: GABA-A receptor; anion channel (Rattus norvegicus) (UniProt O09028+P15431+P18506+P18508+P19969+P20236+P23574+P23576+P28471+P28473+P30191+P62813+P63079+P63138+Q91ZM7+Q9ES14); test: Displacement of [3H]-muscimol from rat brain GABAA receptor at 10 uM measured after 90 mins by microbeta scintillation counting method relative to control; summary of the method: as §1
[14] = biological target: 5-hydroxytryptamine receptor 1D (Homo sapiens) (UniProt P28221); test: Displacement of [3H]-5-CT from recombinant human 5HT1D receptor transiently expressed in HEKT cell membranes at 10 uM measured after 90 mins by microbeta scintillation counting method relative to control; summary of the method: as §1
Sequence of 5-hydroxytryptamine receptor 1D (Homo sapiens) (P28221 whole entry): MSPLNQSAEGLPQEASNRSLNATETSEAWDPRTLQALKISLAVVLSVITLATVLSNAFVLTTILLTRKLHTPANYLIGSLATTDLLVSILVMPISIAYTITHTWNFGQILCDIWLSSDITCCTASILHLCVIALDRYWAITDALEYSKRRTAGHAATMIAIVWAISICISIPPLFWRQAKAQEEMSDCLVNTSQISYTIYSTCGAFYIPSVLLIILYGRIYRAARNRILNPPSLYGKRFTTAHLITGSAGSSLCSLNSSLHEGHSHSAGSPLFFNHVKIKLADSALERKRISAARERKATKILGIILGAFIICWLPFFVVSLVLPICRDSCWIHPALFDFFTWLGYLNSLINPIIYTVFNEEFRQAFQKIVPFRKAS

D2 dopamine receptor = D2 dopamine receptor (Homo sapiens, UniProt P14416); test: Antagonist activity at recombinant human D2 receptor expressed in CHOK1 cells assessed as inhibition of quinpirole-induced beta arrestin2 recruitment preincubated for 30 mins followed by quinpirole addition and measured after 90 mins by coelenterazine-based beta-galactosidase reporter gene assay; assay type: cell-based
[15] = biological target: Neuronal acetylcholine receptor; alpha3/beta2 (Homo sapiens) (UniProt P17787+P32297); test: Displacement of [3H]-epibatidine from recombinant human alpha3beta2 nACHR stably expressed in HEK cells at 10 uM measured after 90 mins by microbeta scintillation counting method relative to control; assay type: cell-based; summary of the method: as §1
[16] = biological target: Sodium-dependent dopamine transporter (Homo sapiens) (UniProt Q01959); test: Displacement of [3H]-Win35428 from recombinant human DAT stably expressed in HEK cells at 10 uM measured after 90 mins by microbeta scintillation counting method relative to control; assay type: cell-based; summary of the method: as §1
[17] = biological target: 5-hydroxytryptamine receptor 1E (Homo sapiens) (UniProt P28566); test: Displacement of [3H]-5-HT from recombinant human 5HT1E receptor stably expressed in HEK cell membranes at 10 uM measured after 90 mins by microbeta scintillation counting method relative to control; summary of the method: as §1
Sequence of 5-hydroxytryptamine receptor 1E (Homo sapiens) (P28566 whole entry): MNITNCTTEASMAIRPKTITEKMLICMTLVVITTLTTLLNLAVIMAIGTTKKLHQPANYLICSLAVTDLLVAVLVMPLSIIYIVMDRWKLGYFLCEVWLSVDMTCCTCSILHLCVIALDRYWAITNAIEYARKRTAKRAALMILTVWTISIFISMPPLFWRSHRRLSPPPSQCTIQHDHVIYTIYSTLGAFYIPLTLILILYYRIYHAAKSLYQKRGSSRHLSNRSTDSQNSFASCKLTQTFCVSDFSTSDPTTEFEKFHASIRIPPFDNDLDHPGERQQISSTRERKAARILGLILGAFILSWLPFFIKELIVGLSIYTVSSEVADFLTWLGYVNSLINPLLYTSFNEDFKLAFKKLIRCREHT

[18] = biological target: 5-hydroxytryptamine receptor 5A (Homo sapiens) (UniProt P47898); test: Displacement of [3H]-LSD from recombinant human 5HT5A receptor stably expressed in Flp-In-CHO cell membranes at 10 uM measured after 90 mins by microbeta scintillation counting method relative to control; summary of the method: as §1
[19] = biological target: 5-hydroxytryptamine receptor 1A (Homo sapiens, UniProt P08908); test: Displacement of [3H]-Way100635 from recombinant human 5HT1A receptor transiently expressed in CHO cell membranes measured after 90 mins by microbeta scintillation counting method
[20] = biological target: Beta-1 adrenergic receptor (Homo sapiens) (UniProt P08588); test: Displacement of [125I]-pindolol from recombinant human beta1 adrenergic stably expressed in CHO Flp-In cells at 10 uM measured after 90 mins by microbeta scintillation counting method relative to control; assay type: cell-based; summary of the method: as §1
D(3) dopamine receptor [21] = biological target: T1, D(3) dopamine receptor; test: Agonist activity at recombinant human D3 receptor expressed in CHOK1 cells assessed as induction of beta arrestin2 recruitment measured after 30 mins by coelenterazine-based beta-galactosidase reporter gene assay; assay type: cell-based
[22] = biological target: Histamine H4 receptor (Homo sapiens) (UniProt Q9H3N8); test: Displacement of [3H]-histamine from human histamine H4 receptor stably expressed in HEKT cell membranes at 10 uM after 90 mins by microbeta scintillation counting method relative to control; summary of the method: as §1
Sequence of Histamine H4 receptor (Homo sapiens) (Q9H3N8 whole entry): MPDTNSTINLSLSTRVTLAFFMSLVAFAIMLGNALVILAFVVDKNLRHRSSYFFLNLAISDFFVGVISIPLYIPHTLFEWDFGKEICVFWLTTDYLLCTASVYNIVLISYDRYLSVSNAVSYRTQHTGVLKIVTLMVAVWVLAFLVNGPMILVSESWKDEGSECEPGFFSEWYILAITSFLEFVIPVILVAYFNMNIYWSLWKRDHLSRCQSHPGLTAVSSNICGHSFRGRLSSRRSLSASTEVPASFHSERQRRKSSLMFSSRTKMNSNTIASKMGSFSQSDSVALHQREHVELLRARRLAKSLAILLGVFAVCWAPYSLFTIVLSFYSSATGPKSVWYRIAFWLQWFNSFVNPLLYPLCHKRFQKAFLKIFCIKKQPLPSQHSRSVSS

D(1A) dopamine receptor = D(1A) dopamine receptor (Homo sapiens, UniProt P21728); test: Agonist activity at recombinant human D1 receptor expressed in CHOK1 cells assessed as induction of beta arrestin2 recruitment measured after 30 mins by coelenterazine-based beta-galactosidase reporter gene assay; assay type: cell-based
Sequence of D(1A) dopamine receptor (P21728 whole entry): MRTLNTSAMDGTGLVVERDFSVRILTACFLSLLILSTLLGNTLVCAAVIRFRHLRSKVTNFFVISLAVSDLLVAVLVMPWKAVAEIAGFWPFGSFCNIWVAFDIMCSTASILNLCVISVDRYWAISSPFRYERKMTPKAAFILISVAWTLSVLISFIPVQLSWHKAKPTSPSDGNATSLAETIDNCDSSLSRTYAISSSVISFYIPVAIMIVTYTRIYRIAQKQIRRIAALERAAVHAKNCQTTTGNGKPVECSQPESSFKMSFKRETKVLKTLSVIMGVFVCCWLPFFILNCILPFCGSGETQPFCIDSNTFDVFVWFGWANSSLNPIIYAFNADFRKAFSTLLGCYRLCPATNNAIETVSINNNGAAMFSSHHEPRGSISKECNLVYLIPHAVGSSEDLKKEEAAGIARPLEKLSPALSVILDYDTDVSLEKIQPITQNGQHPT

[23] = biological target: Alpha-2C adrenergic receptor (Homo sapiens, UniProt P18825); test: Displacement of [3H]-rauwolscine from recombinant human alpha2C adrenergic receptor stably expressed in MDCK cells measured after 90 mins by microbeta scintillation counting method; assay type: cell-based

| Structure (SMILES) | inhibition [1] | pKi (D(3) dopamine receptor [2]) | pKi [3] | inhibition [4] | inhibition [5] | inhibition [6] | inhibition [7] | inhibition [8] | inhibition [9] | inhibition [10] | inhibition [11] | inhibition [12] | pKi (Histamine H2 receptor) | inhibition [13] | inhibition [14] | pIC50 (D2 dopamine receptor) | inhibition [15] | inhibition [16] | inhibition [17] | inhibition [18] | also measured |
| --- | --- | --- | --- | --- | --- | --- | --- | --- | --- | --- | --- | --- | --- | --- | --- | --- | --- | --- | --- | --- | --- |
| COc1ccccc1N1CCN(CCCSc2nnc(-c3ccccc3)n2C)CC1 | < 50% | 8.22 | 7.38 | 60% | < 50% | < 50% | < 50% | < 50% | < 50% | < 50% | < 50% | < 50% | 6.06 | < 50% | > 50% | 6.48 | < 50% | < 50% | < 50% | < 50% | pKi [19]: 9.05; inhibition [20]: < 50%; pEC50 (D(3) dopamine receptor [21]; read-out: EC50): 6.78; inhibition [22]: < 50%; EC50 (D(1A) dopamine receptor): Not Active; pKi [23]: 6.36 |
| COc1ccccc1N1CCC2(CCN(CCCSc3nnc(-c4ccccc4)n3C)CC2)CC1 | < 50% | 7.03 | 5.67 | < 50% | < 50% | < 50% | < 50% | < 50% | < 50% | 54% | < 50% | < 50% | 6.22 | < 50% | < 50% | 5.79 | < 50% | < 50% | < 50% | < 50% | pKi [19]: 5.89; inhibition [20]: < 50%; EC50 (D(3) dopamine receptor [21]): Not Active; inhibition [22]: < 50%; EC50 (D(1A) dopamine receptor): Not Active; pKi [23]: 5.81 |
